How the values were obtained:
[1] = system: P-gp/BCRP at the non-human primate BBB; conditions: intravenous administration; cited from earlier work
P-gp/BCRP = conditions: humans, oral dosing; cited from earlier work
[2] = FVB mice, microemulsion dosing; cited from earlier work
P-gp at the BBB [3] = conditions: humans, cited from earlier work
[4] = format: in vivo, Sprague–Dawley rats
Method in brief: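 Male Sprague–Dawley rats (10–12 weeks, 0.31–0.48 kg), n = 5/group, given 15 mg/kg once as solution or microemulsion by gavage or i.p. injection. The solution only was also given as an i.v. tail-vein bolus under isoflurane. Sublingual blood was drawn at 0.5, 1, 2, 4, 8 and 24 h. Plasma was methanol-precipitated and assayed by LC–MS/MS (calibration 0.005–10 µg/mL). Cmax, Tmax and trapezoidal AUC0–24 came from non-fitted data, expressed relative to i.v.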

P-gp at the human BBB = conditions: humans, P-gp inhibition at the BBB, plasma concentration; cited from earlier work
[5] = rats and monkeys, after intravenous [14C]tariquidar; cited from earlier work
human BCRP = conditions: cited from earlier work
[6] = humans, after intravenous administration; cited from earlier work
human P-gp = conditions: cited from earlier work
[7] = Tolerability of tariquidar administration in rats; format: in vivo, Sprague–Dawley rats; conditions: 15 mg/kg single dose, intravenous, oral or intraperitoneal
P-gp at the BBB [8] = conditions: rats, plasma concentration; cited from earlier work
[9] = Sprague-Dawley, rat, plasma, iv, 15 mg/kg
[10] = intraperitoneal dosing, both formulations pooled, rats
[11] = oral dosing irrespective of formulation, rats

COc1cc2c(cc1OC)CN(CCc1ccc(NC(=O)c3cccc4c(=O)c5cccc(OC)c5[nH]c34)cc1)CC2 [elacridar]
increase in brain distribution of [11C]erlotinib [1]: 3.5 fold | effect on brain uptake of [11C]erlotinib (P-gp/BCRP): failed to increase brain uptake | oral bioavailability [2]: 47%

COc1cc2c(cc1OC)CN(CCc1ccc(NC(=O)c3cc(OC)c(OC)cc3NC(=O)c3cnc4ccccc4c3)cc1)CC2 [tariquidar]
increase in brain distribution of (R)-[11C]verapamil and [11C]N-desmethyl-loperamide (P-gp at the BBB [3]; PET, continuous intravenous infusion): up to fivefold increases | effect on brain distribution of [11C]N-desmethyl-loperamide (P-gp at the BBB [3]; orally administered tariquidar): failed to reveal an effect | AUC(0-t) [4, 9]: 25200 ng·h/mL | Cmax [4, 9]: 1900 ng/mL | Tmax [4, 9]: 30 min | concentration at 30 min [4, 9]: 1910 ± 290 ng/mL | mean AUC0–24 as % of value after intravenous dosing [4, 10]: ~97% | mean Cmax as % of value after intravenous dosing [4, 10]: approximately 80% | mean AUC0–24 as % of value after intravenous exposure [4, 11]: ~79% | mean Cmax as % of value after intravenous exposure [4, 11]: approximately 65% | in vivo EC50 (P-gp at the human BBB): 1.454 µg/mL | tariquidar-related material in plasma existing as unchanged parent compound [5]: > 95% | in vitro EC50 for inhibition of its own transport (human BCRP; human BCRP): 0.201 µg/mL | ratio of EC50 for human BCRP to EC50 for human P-gp (human BCRP; inhibition of its own transport, in vitro): approximately 20 fold | tariquidar metabolites in plasma [6]: no tariquidar metabolites were found in plasma | in vitro EC50 for inhibition of its own transport (human P-gp): 0.011 µg/mL | tolerability [7]: well tolerated by all animals | in vivo half-maximum effect concentration (EC50) to increase brain uptake of (R)-[11C]verapamil (P-gp at the BBB [8]): 0.545 ± 0.03 µg/mL

— article PMC6133083 (European Journal of Drug Metabolism and Pharmacokinetics, 2018)
